From ChEMBL document CHEMBL3751676, “Combating P-glycoprotein-mediated multidrug resistance with 10-O-phenyl dihydroartemisinin ethers in MCF-7 cells” (Eur J Med Chem, 2016)

Legend:
MCF7 = test: Antiproliferative activity against human MCF7 cells after 96 hrs by MTT assay; type: functional; conditions: MCF7, 96 h
Outline: (§1)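 MTT: cells seeded at 1.5-4.0 × 10^4 cells/mL and incubated overnight at 37 C, then exposed to 5-9 concentrations (DMSO stocks diluted in growth medium; final DMSO ≤0.5%) for 96 h. MTT added at 0.5 mg/mL for a further 4 h at 37 C and the formazan dissolved. Inhibition calculated relative to control; GI50 estimated by curve fitting; 3-5 repeats, mean ± SD.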

[1] = Antiproliferative activity against human MCF7/ADR cells after 96 hrs by MTT assay; type: functional; conditions: NCI/ADR-RES; outline: as §1
NCI/ADR-RES = test: Selectivity index, ratio of GI50 for human MCF7 cells to GI50 for human MCF7/ADR cells; type: functional
MDR1 (ABCB1) [2] = target: T1, MDR1 (ABCB1) (Homo sapiens, UniProt P08183); test: Activity at MDR1 (unknown origin) expressed in MDCK cells assessed as permeability across apical to basolateral after 90 mins by LC-MS/MS analysis; type: ADME, cell-based
T1 sequence (P08183 whole entry): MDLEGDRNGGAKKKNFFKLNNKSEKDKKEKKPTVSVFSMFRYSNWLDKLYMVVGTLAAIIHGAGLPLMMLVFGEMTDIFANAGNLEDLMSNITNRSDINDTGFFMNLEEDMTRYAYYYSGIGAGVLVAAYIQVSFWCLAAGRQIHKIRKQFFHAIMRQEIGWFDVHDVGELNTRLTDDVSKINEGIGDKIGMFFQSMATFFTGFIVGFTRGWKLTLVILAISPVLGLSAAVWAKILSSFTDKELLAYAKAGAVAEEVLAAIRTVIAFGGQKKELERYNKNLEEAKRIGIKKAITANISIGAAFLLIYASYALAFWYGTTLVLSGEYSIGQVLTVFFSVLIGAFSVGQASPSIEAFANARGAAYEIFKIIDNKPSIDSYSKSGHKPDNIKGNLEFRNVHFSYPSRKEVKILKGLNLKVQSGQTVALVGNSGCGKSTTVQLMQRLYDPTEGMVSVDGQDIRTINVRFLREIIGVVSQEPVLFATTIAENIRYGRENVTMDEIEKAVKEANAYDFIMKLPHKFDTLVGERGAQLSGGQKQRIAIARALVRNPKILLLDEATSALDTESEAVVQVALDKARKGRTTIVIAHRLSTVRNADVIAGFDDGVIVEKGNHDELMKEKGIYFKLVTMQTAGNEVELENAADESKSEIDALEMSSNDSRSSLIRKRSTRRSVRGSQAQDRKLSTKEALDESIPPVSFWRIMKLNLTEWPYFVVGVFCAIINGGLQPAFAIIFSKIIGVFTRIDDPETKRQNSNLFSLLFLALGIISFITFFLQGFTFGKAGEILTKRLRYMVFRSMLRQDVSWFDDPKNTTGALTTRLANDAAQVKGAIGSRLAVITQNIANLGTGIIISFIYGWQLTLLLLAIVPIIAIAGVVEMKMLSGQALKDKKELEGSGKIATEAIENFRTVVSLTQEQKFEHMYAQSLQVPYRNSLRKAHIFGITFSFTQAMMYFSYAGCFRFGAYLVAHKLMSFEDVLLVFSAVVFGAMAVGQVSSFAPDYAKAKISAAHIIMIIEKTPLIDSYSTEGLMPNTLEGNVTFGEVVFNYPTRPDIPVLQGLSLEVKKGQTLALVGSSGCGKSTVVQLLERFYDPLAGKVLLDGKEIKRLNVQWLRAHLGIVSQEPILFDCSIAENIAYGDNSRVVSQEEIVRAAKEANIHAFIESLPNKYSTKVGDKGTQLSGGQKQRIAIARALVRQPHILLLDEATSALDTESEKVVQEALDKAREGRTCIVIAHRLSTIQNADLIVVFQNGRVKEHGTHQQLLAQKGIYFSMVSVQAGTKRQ

MDR1 (ABCB1) [3] = target: T1, MDR1 (ABCB1); test: Activity at MDR1 (unknown origin) expressed in MDCK cells assessed as permeability across basolateral to apical after 90 mins by LC-MS/MS analysis; type: ADME, cell-based
[4] = Permeability across apical to basolateral side in MDCK cells after 90 mins by LC-MS/MS analysis; type: ADME, cell-based, Canis lupus familiaris; conditions: dog
Outline: (§2)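 Wild-type MDCK cells on Transwell filters. Transport was run in HBSS pH 7.4 at 37 °C in A-B and B-A directions, and plates were separated after 90 min incubation. Efflux ratio is Papp(B-A)/Papp(A-B). Papp is reported as "<" when receiver concentrations were below the quantitation limit.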

[5] = Permeability across basolateral to apical side in MDCK cells after 90 mins by LC-MS/MS analysis; type: ADME, cell-based, Canis lupus familiaris; conditions: dog; outline: as §2
MDR1 (ABCB1) [6] = target: T1, MDR1 (ABCB1); test: Activity at MDR1 (unknown origin) expressed in MDCK cells assessed as efflux ratio of permeability across basolateral to apical side over apical to basolateral side; type: ADME, cell-based
[7] = Efflux ratio of permeability across basolateral to apical side over apical to basolateral side in MDCK cells; type: ADME, cell-based, Canis lupus familiaris; conditions: dog; outline: as §2

Papp A→B at 1.5 h (MDR1 (ABCB1) [2]) [×10⁻⁶ cm/s]	Papp B→A at 1.5 h (MDR1 (ABCB1) [3]) [×10⁻⁶ cm/s]	Papp A→B at 1.5 h [4] [×10⁻⁶ cm/s]	Papp B→A at 1.5 h [5] [×10⁻⁶ cm/s]	efflux ratio (MDR1 (ABCB1) [6])	efflux ratio [7]	SMILES	GI50 (MCF7) [nM]	GI50 [1] [nM]	RatioGI50 (NCI/ADR-RES)
28	24.9	31.4	25.1	0.89	0.8	C[C@H]1[C@@H](O)O[C@@H]2O[C@@]3(C)CC[C@H]4[C@H](C)CC[C@@H]1[C@@]24OO3 [ARTENIMOL]	33200	3320	10
–	–	–	–	–	–	C[C@H]1[C@@H](Oc2ccc(CN3CCN(c4ccccc4)CC3)cc2)O[C@@H]2O[C@@]3(C)CC[C@H]4[C@H](C)CC[C@@H]1[C@@]24OO3	240	21	11.43
–	–	–	–	–	–	C[C@H]1[C@@H](Oc2ccc(/C=C/C(=O)N3CCN(c4ccc(F)cc4)CC3)cc2)O[C@@H]2O[C@@]3(C)CC[C@H]4[C@H](C)CC[C@@H]1[C@@]24OO3	270	38	8.57
–	–	–	–	–	–	C[C@H]1[C@@H](Oc2ccc(CC(=O)N3CCN(c4ccccn4)CC3)cc2)O[C@@H]2O[C@@]3(C)CC[C@H]4[C@H](C)CC[C@@H]1[C@@]24OO3	960	80	12
–	–	–	–	–	–	COc1cccc2c1C(=O)c1c(O)c3c(c(O)c1C2=O)C[C@@](O)(C(=O)CO)C[C@@H]3O[C@H]1C[C@H](N)[C@H](O)[C@H](C)O1.Cl [DOXORUBICIN HYDROCHLORIDE]	54	520	0.1
–	–	–	–	–	–	COc1ccccc1N1CCN(C(=O)/C=C/c2ccc(O[C@H]3O[C@@H]4O[C@@]5(C)CC[C@H]6[C@H](C)CC[C@@H]([C@H]3C)[C@@]46OO5)cc2)CC1	140	31	4.52
22.2	23.7	24.3	18.5	1.07	0.76	COCCc1ccc(OCC(O)CNC(C)C)cc1 (configuration not stated) [METOPROLOL]	–	–	–
–	–	–	–	–	–	COc1ccccc1N1CCN(C(=O)Cc2ccc(O[C@H]3O[C@@H]4O[C@@]5(C)CC[C@H]6[C@H](C)CC[C@@H]([C@H]3C)[C@@]46OO5)cc2)CC1	470	43	10.93
4.37	34.1	9.98	23.4	7.81	2.34	C=C[C@H]1C[N@@]2CC[C@H]1C[C@@H]2[C@@H](O)c1ccnc2ccc(OC)cc12 [QUINIDINE]	–	–	–
–	–	–	–	–	–	C[C@H]1[C@@H](Oc2ccc(CN3CCN(c4cccc(C(F)(F)F)c4)CC3)cc2)O[C@@H]2O[C@@]3(C)CC[C@H]4[C@H](C)CC[C@@H]1[C@@]24OO3	220	33	6.67
